Results taken from ChEMBL document CHEMBL4038304, “Chiral Indolylarylsulfone Non-Nucleoside Reverse Transcriptase Inhibitors as New Potent and Broad Spectrum Anti-HIV-1 Agents” (J Med Chem, 2017).

How the values were obtained:
[1] = Inhibition of HIV1 reverse transcriptase p66 K103N/[…] double mutant associated RNA dependent DNA polymerase activity expressed in Escherichia coli assessed as reduction in [3H]dTTP incorporation using poly(rA)/oligo(dT) as template/primer by scintillation counting analysis; parameters: species or system Human immunodeficiency virus 1
[2] = molecular target: Human immunodeficiency virus type 1 reverse transcriptase (Human immunodeficiency virus 1, UniProt Q72547, Y181I); experiment: Inhibition of HIV1 reverse transcriptase p66 Y181I mutant associated RNA dependent DNA polymerase activity expressed in Escherichia coli assessed as reduction in [3H]dTTP incorporation using poly(rA)/oligo(dT) as template/primer by scintillation counting analysis
[3] = tested on: Human immunodeficiency virus 1; experiment: Antiviral activity against HIV1 harboring reverse transcriptase Y188L mutant infected in human […] cells assessed as protection against virus-induced cytopathic effect measured on day 5 post infection by MTT assay; format: functional, cell-based; details: Human immunodeficiency virus 1, 120 h
[4] = tested on: Human immunodeficiency virus 1; experiment: Antiviral activity against HIV1 harboring reverse transcriptase K103N mutant infected in human […] cells assessed as protection against virus-induced cytopathic effect measured on day 5 post infection by MTT assay; format: functional, cell-based; details: Human immunodeficiency virus 1, 120 h
[5] = tested on: Human immunodeficiency virus 1; experiment: Antiviral activity against HIV1 harboring reverse transcriptase Y181C mutant infected in human […] cells assessed as protection against virus-induced cytopathic effect measured on day 5 post infection by MTT assay; format: functional, cell-based; details: Human immunodeficiency virus 1, 120 h
[6] = molecular target: Human immunodeficiency virus type 1 reverse transcriptase (Human immunodeficiency virus 1, UniProt Q72547); experiment: Inhibition of HIV1 NL4-3 reverse transcriptase His-tagged p66/p51 associated RNA dependent DNA polymerase activity expressed in Escherichia coli assessed as reduction in [3H]dTTP incorporation using poly(rA)/oligo(dT) as template/primer by scintillation counting analysis
[7] = tested on: Human immunodeficiency virus 1; experiment: Antiviral activity against HIV1 harboring reverse transcriptase K103N /[…] double mutant infected in human […] cells assessed as protection against virus-induced cytopathic effect measured on day 5 post infection by MTT assay; format: functional, cell-based; details: Human immunodeficiency virus 1, 120 h
[8] = molecular target: Human immunodeficiency virus type 1 reverse transcriptase (Human immunodeficiency virus 1, UniProt Q72547, K103N); experiment: Inhibition of HIV1 reverse transcriptase p66 K103N mutant associated RNA dependent DNA polymerase activity expressed in Escherichia coli assessed as reduction in [3H]dTTP incorporation using poly(rA)/oligo(dT) as template/primer by scintillation counting analysis
[9] = tested on: Human immunodeficiency virus 1; experiment: Antiviral activity against HIV1 NL4-3 infected in human […] cells assessed as protection against virus-induced cytopathic effect measured on day 5 post infection by MTT assay; format: functional, cell-based; details: Human immunodeficiency virus 1, NL4-3, 120 h
How it was run: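 Values are means of two to three independent experiments, each run in triplicate. The lowest detectable concentration is reported where activity fell below the assay limit.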

[10] = Cytotoxicity against human MT4 cells assessed as cell viability by MTT assay; format: cell-based
How it was run: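 Uninfected MT-4 cells scored for viability by MTT. […] Values are means of two to three independent experiments, each run in triplicate.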

[11] = tested on: Human immunodeficiency virus 1; experiment: Ratio of EC50 for HIV-1 harboring reverse transcriptase Y181C mutant infected in human MT4 cells to EC50 for HIV1 NL4-3 infected in human MT4 cells; format: functional
How it was run: (§1)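 Fold change calculated as EC50 against the stated resistant mutant HIV-1 strain divided by EC50 against wild-type NL4-3. Both EC50s come from MTT read-out of virus-induced death in MT-4 cells, mean of two to three independent experiments each in triplicate.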

[12] = tested on: Human immunodeficiency virus 1; experiment: Ratio of EC50 for HIV-1 harboring reverse transcriptase K103N/[…] double mutant infected in human MT4 cells to EC50 for HIV1 NL4-3 infected in human MT4 cells; format: functional; how it was run: as §1
[13] = tested on: Human immunodeficiency virus 1; experiment: Ratio of EC50 for HIV-1 harboring reverse transcriptase K103N mutant infected in human MT4 cells to EC50 for HIV1 NL4-3 infected in human MT4 cells; format: functional; how it was run: as §1
[14] = Selectivity index, ratio of CC50 for human MT4 cells to EC50 for HIV1 NL4-3 infected in human MT4 cells; format: toxicity, cell-based; details: read-out: Ratio CC50/EC50
How it was run: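 SI computed as CC50/EC50, using the MTT-based CC50 in uninfected MT-4 cells and the MTT-based EC50 against HIV-1 NL4-3-induced cell death in MT-4 cells. Experiments were run in triplicate, two to three times.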

[15] = tested on: Human immunodeficiency virus 1; experiment: Ratio of EC50 for HIV-1 harboring reverse transcriptase Y188L mutant infected in human MT4 cells to EC50 for HIV1 NL4-3 infected in human MT4 cells; format: functional; how it was run: as §1

SMILES | IC50 [1] | IC50 [2] | EC50 [3] | EC50 [4] | EC50 [5] | IC50 [6] | EC50 [7] | IC50 [8] | EC50 [9] | CC50 [10] | Ratio EC50 [11] | Ratio EC50 [12] | Ratio EC50 [13] | selectivity ratio [14] | Ratio EC50 [15]
Cc1cc(C)cc(S(=O)(=O)c2c(C(=O)N[C@@H](C)C(=O)NCc3ccco3)[nH]c3ccc(Cl)cc23)c1 | 9640 nM | 14200 nM | 700 nM | 0.6 nM | 3.5 nM | 113 nM | 1890 nM | 1120 nM | 0.6 nM | – | – | – | – | – | –
Cc1cc(C)cc(S(=O)(=O)c2c(C(=O)N[C@@H](C)C(=O)NCc3ccncn3)[nH]c3ccc(Cl)cc23)c1 | 14300 nM | 3140 nM | 380 nM | 0.6 nM | 0.6 nM | 470 nM | 779 nM | 2860 nM | 0.6 nM | – | – | – | – | – | –
Cc1cc(C#N)cc(C)c1Oc1nc(Nc2ccc(C#N)cc2)nc(N)c1Br [ETRAVIRINE] | 97 nM | – | – | 0.7 nM | 18 nM | – | 4.6 nM | – | 16.1 nM | > 23000 nM | – | – | – | – | –
Cc1cc(C)cc(S(=O)(=O)c2c(C(=O)Nc3ccnc(C#N)c3)[nH]c3ccc(Cl)cc23)c1 | 514 nM | 306 nM | – | 0.7 nM | 65 nM | 23 nM | > 6840 nM | 72 nM | 0.7 nM | 6840 nM | 92 | >9771 | 1 | > 9770 | –
Cc1cc(C)cc(S(=O)(=O)c2c(C(=O)N[C@H](C)C(=O)NCc3ccncn3)[nH]c3ccc(Cl)cc23)c1 | – | 3350 nM | 5740 nM | 76 nM | 171 nM | 1800 nM | > 24500 nM | 19900 nM | 0.6 nM | – | – | – | – | – | –
Cc1cc(C)cc(S(=O)(=O)c2c(C(=O)N[C@H](C)C(=O)NCc3ccco3)[nH]c3ccc(Cl)cc23)c1 | 233 nM | 276 nM | > 30200 nM | 311 nM | 933 nM | 145 nM | > 30200 nM | 70 nM | 0.6 nM | – | – | – | – | – | –
Cc1cc(C)cc(S(=O)(=O)c2c(C(=O)N[C@H](C)C(=O)N[C@@H](C)c3ccncc3)[nH]c3ccc(Cl)cc23)c1 | 8420 nM | 9510 nM | > 28500 nM | 204 nM | 668 nM | 1190 nM | 19300 nM | 3550 nM | 1.9 nM | – | – | – | – | – | –
Cc1cc(C)cc(S(=O)(=O)c2c(C(=O)NCC(=O)NCc3ccncn3)[nH]c3ccc(Cl)cc23)c1 | 835 nM | 529 nM | 449 nM | 19.6 nM | 0.6 nM | 202 nM | 2300 nM | 548 nM | 0.6 nM | > 48800 nM | 1 | >3842 | 33 | > 81400 | >743
Cc1cc(C)cc(S(=O)(=O)c2c(C(=O)N[C@@H](C)C(=O)N[C@@H](C)c3ccncc3)[nH]c3ccc(Cl)cc23)c1 | 860 nM | 440 nM | 612 nM | 1.3 nM | 0.6 nM | 430 nM | 1280 nM | 2590 nM | 0.6 nM | – | – | – | – | – | –
